Columns and labels:
Beta-secretase 1 = Beta-secretase 1 (Homo sapiens, UniProt P56817); experiment: Inhibition of BACE1 (unknown origin) expressed in baculovirus expression system using Rh-EVNLDAEFK-Quencher as substrate after 90 mins by FRET assay
[1] = Cytotoxicity against mouse Neuro2a cells expressing APP Swedish mutant assessed as cell viability at 10 uM after 24 hrs by MTT assay relative to control; assay type: cell-based, N2a; settings: read-out: Activity
How it was run: (§1)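 N2a-APPswe cells seeded at 2 × 10⁵ cells/ml (8 × 10⁴/well), grown overnight at 37 °C, then dosed as in the Aβ assay (DMSO diluted in medium, final DMSO under 0.5%). MTT 0.5 mg/ml added for 4 h at 37 °C, formazan dissolved in DMSO, read at 570 nm with 655 nm background. Viability given as percent of untreated control. Average of 3–4 experiments ± SEM.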

[2] = Cytotoxicity against mouse Neuro2a cells expressing APP Swedish mutant assessed as cell viability at 5 uM after 24 hrs by MTT assay relative to control; assay type: cell-based, N2a; settings: read-out: Activity; how it was run: as §1
[3] = biological target: Beta-secretase 1 (Mus musculus) (UniProt P56818); experiment: Inhibition of BACE1 in mouse Neuro2a cells expressing APP Swedish mutant assessed as inhibition of amyloid beta (1 to 40) production at 10 uM after 24 hrs by sandwich ELISA relative to control; assay type: cell-based
Sequence of Beta-secretase 1 (Mus musculus) (P56818 whole entry): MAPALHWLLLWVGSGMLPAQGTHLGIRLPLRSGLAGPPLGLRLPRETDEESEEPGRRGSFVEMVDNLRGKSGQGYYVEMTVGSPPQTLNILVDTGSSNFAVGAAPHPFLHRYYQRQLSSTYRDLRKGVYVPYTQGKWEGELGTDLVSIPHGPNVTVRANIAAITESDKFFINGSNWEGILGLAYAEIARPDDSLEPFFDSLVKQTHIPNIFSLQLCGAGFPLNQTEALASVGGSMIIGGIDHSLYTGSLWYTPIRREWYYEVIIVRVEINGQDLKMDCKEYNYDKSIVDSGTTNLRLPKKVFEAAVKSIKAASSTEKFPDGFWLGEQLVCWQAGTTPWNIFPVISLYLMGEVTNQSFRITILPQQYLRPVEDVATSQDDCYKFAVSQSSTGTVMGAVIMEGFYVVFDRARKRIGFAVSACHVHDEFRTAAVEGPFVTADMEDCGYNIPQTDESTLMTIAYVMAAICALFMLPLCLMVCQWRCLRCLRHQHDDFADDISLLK
How it was run: (§2)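 N2a-APPswe cells seeded at 2 × 10⁵ cells/ml and incubated overnight at 37 °C. Medium replaced, compound in growth medium added (DMSO under 0.5%), incubated 24 h. Conditioned medium collected with 0.1 mM PMSF. Human Aβ1–40 measured by colorimetric sandwich ELISA at 450 nm. Percent inhibition relative to untreated cells, 2–3 experiments ± SEM.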

[4] = biological target: Beta-secretase 1 (Mus musculus) (UniProt P56818); experiment: Inhibition of BACE1 in mouse Neuro2a cells expressing APP Swedish mutant assessed as inhibition of amyloid beta (1 to 40) production at 5 uM after 24 hrs by sandwich ELISA relative to control; assay type: cell-based; how it was run: as §2

Sequence of Beta-secretase 1 (P56817 whole entry): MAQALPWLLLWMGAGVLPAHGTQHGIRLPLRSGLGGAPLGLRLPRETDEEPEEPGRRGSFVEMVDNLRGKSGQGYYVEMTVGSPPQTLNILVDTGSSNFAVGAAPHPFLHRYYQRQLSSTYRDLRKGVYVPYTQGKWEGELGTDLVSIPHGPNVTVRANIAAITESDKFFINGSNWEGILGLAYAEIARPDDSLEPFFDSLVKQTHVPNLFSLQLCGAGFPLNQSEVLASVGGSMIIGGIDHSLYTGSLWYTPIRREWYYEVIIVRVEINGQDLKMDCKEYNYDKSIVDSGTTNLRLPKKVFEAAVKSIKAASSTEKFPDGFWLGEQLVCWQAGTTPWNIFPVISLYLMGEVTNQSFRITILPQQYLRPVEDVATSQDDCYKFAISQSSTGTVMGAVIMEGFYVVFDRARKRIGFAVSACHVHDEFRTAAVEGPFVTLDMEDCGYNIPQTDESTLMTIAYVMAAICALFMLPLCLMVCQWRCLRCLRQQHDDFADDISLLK

Row | IC50 (Beta-secretase 1) [µM] | inhibition [3] [%] | inhibition [4] [%] | SMILES | viability at 24 h, 10 µM [1] [%] | viability at 24 h, 5 µM [2] [%]
1 | 3.55 |  |  | O=C(Nc1cc(Br)ccc1N1CCN(C(=O)c2cccs2)CC1)c1cc2ccccc2o/c1=N\c1ccccc1 |  | 
2 | 0.098 | 39.4 | 13.6 | O=C(Nc1cc(Br)ccc1N1CCN(CCN2C(=O)c3ccccc3C2=O)CC1)c1cc2ccccc2o/c1=N\c1ccccc1 | 96.5 | 108
3 | 1.22 | 58.3 | 26.4 | N=c1oc2ccccc2cc1C(=O)Nc1cc(Br)ccc1N1CCN(Cc2ccccc2)CC1 | 98.9 | 99.7
4 | > 10 |  |  | CC(C)(C)OC(=O)N1CCN(c2ccc(Br)cc2NC(=O)c2cc3ccccc3oc2=N)CC1 |  | 
5 | 0.119 | 51.8 |  | N#Cc1cccc(CN2CCN(c3ccc(Br)cc3NC(=O)c3cc4ccccc4o/c3=N\c3ccccc3)CC2)c1 | 88.7 | 91.2
6 | 0.503 | 64.7 | 60.9 | O=C(Nc1cc(Br)ccc1N1CCN(Cc2ccccc2)CC1)c1cc2ccccc2o/c1=N\c1ccccc1 | 95 | 102
7 | > 10 |  |  | COc1cccc2cc(C(=O)Nc3cc(Br)ccc3N3CCN(Cc4ccccc4)CC3)/c(=N/c3ccccc3)oc12 |  | 
8 | 0.849 | 48.2 | 41.3 | O=C(Nc1cc(Br)ccc1N1CCN(CCO)CC1)c1cc2ccccc2o/c1=N\c1ccccc1 | 101 | 105
9 | 0.741 | 65.8 | 53.1 | O=C(Nc1cc(Br)ccc1N1CCN(C(=O)c2ccco2)CC1)c1cc2ccccc2o/c1=N\c1ccccc1 | 95.4 | 93
10 | 25.7 |  |  | COc1ccccc1C(=O)N1CCN(c2ccc(Br)cc2NC(=O)c2cc3ccccc3o/c2=N\c2ccccc2)CC1 |  | 
11 | > 10 |  |  | COc1ccc(C(=O)N2CCN(c3ccc(Br)cc3NC(=O)c3cc4ccccc4o/c3=N\c3ccccc3)CC2)cc1 |  | 
12 | 0.326 |  | 44.3 | O=C(Nc1cc(Br)ccc1N1CCN(CCCN2C(=O)c3ccccc3C2=O)CC1)c1cc2ccccc2o/c1=N\c1ccccc1 |  | 101
13 | > 10 |  |  | O=C(Nc1cc(Br)ccc1N1CCN(C(=O)c2cccc(Cl)c2)CC1)c1cc2ccccc2o/c1=N\c1ccccc1 |  | 

The remaining lines, values behind:

Row | SMILES | IC50 (Beta-secretase 1) [µM] | inhibition [3] [%] | inhibition [4] [%] | viability at 24 h, 10 µM [1] [%] | viability at 24 h, 5 µM [2] [%]
14 | COc1ccc(CN2CCN(c3ccc(Br)cc3NC(=O)c3cc4ccccc4o/c3=N\c3ccccc3)CC2)cc1 | 0.578 | 22.9 |  | 98.3 | 101
15 | CC(C)C[C@H](NC(=O)[C@H](CC(N)=O)NC(=O)[C@@H](NC(=O)[C@@H](N)CCC(=O)O)C(C)C)[C@@H](O)CC(C)C(=O)N[C@@H](C)C(=O)N[C@@H](CCC(=O)O)C(=O)N[C@@H](Cc1ccccc1)C(=O)O (single isomer, unassigned) |  |  |  | < 70 | < 70
16 | O=C(Nc1cc(Br)ccc1N1CCN(C(=O)c2cccc([N+](=O)[O-])c2)CC1)c1cc2ccccc2o/c1=N\c1ccccc1 | 26.4 |  |  |  | 
17 | COc1cccc2cc(C(=O)Nc3cc(Br)ccc3N3CCN(Cc4ccccc4)CC3)c(=N)oc12 | > 10 |  |  |  | 
18 | CC(C)(C)OC(=O)N1CCN(c2ccc(Br)cc2NC(=O)c2cc3ccccc3o/c2=N\c2ccccc2)CC1 | 9.81 |  |  |  | 
19 | O=C(Nc1cc(Br)ccc1N1CCN(CCCCN2C(=O)c3ccccc3C2=O)CC1)c1cc2ccccc2o/c1=N\c1ccccc1 | 0.854 |  |  |  | 
20 | O=C(Nc1cc(Br)ccc1N1CCNCC1)c1cc2ccccc2o/c1=N\c1ccccc1 | 9.27 |  |  |  | 
21 | O=C(Nc1cc(Br)ccc1N1CCN(CCc2cc3ccccc3[nH]2)CC1)c1cc2ccccc2o/c1=N\c1ccccc1 | 0.928 | 57.6 | 37.8 | 111 | 105
22 | N#CCCCN1CCN(c2ccc(Br)cc2NC(=O)c2cc3ccccc3o/c2=N\c2ccccc2)CC1 | > 10 |  |  |  | 
